Data on 16 compounds can be found in ChEMBL document CHEMBL1137788, “Potential neuroprotective drugs in cerebral ischemia: new saturated and polyunsaturated lipids coupled to hydrophilic moieties: synthesis and biological activity” (J Med Chem, 2009).

The subject of data set [1] is HT-22. The experiment in a line: Neuroprotective effect against iodoacetic acid-induced ischemia in mouse HT22 cells assessed as cell survival at 1 to 10 uM treated simultaneously with iodoacetic acid for 2 hrs followed by incubation in fresh medium containing drug alone for 20 hrs measured after 4 hrs by MTT assay. In kind it is functional. The method in brief:
(§1)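 HT22 cells were seeded at 5 × 10³ per well and moved next day to DMEM with 7.5% dialyzed FCS. They were exposed to 20 μM iodoacetic acid plus graded compound doses for 2 h, then given fresh IAA-free medium containing compound for 20 h. MTT was added for 4 h at 37 °C and absorbance read at 570 nm.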
On the technique in general: Formazan colour is commonly taken as a measure of viable cells.

Data set [2] relates to HT-22. Description: Neuroprotective effect against glutamate-induced neuronal cell death in mouse HT22 cells assessed as cell survival at 1 to 10 uM treated simultaneously with glutamate after 24 hrs by MTT assay. In kind it is functional. The method in brief:
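Mouse HT22 hippocampal cells grown in DMEM/10% FCS, seeded 5 × 10³ cells/well. Next day medium changed to DMEM with 7.5% dialyzed FCS and cells given analogue doses together with 5 mM glutamate for 24 h. Medium then replaced with 2.5 μg/mL MTT for 4 h at 37 °C and solubilized in 50% DMF/20% SDS (pH 4.7). A570 read next day. Maximal % survival at best dose reported.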

Data set [3] concerns HT-22. Description: Neuroprotective effect against iodoacetic acid-induced ischemia in mouse HT22 cells treated simultaneously with iodoacetic acid for 2 hrs followed by incubation in fresh medium containing drug alone for 20 hrs measured after 4 hrs by MTT assay. The data set is classed as functional, cell-based. The method, boiled down:
as §1

Data set [4] deals with HT-22. The experiment in a line: Activation of ERK phosphorylation in mouse HT22 cells at 10 uM treated simultaneously with iodoacetic acid for 2 hrs followed by 2 hrs of recovery in presence of drug alone by immunoblot analysis. The data set is classed as cell-based. The method in brief:
(§2)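 HT22 cells, plated at the same density as for the death assays, were given 10 μM compound with or without 20 μM IAA for 2 h, then allowed 2 h of recovery with compound present. Cells were washed in PBS and lysed in SDS sample buffer with Na3VO4 and PMSF. Lysates were run on 10% gels and immunoblotted for phospho and total ERK, JNK, p38, c-Jun and MAPKAPK2.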
(In western blotting, separated proteins are transferred to a membrane and probed.)

The nature of data set [5]: Cytotoxicity against mouse HT22 cells at 10 uM after 24 hrs by MTT assay. In kind it is cell-based. The note with it: ht-22, 24 h. The method in brief: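 HT22 cells grown in DMEM with 10% FCS were seeded at 5 × 10³ cells per well. The medium was switched to DMEM with 7.5% dialyzed FCS and cells were exposed to 10 μM compound alone. Viability was read after 24 h by MTT (2.5 μg/mL, 4 h at 37 °C, solubilized in DMF/SDS pH 4.7) at 570 nm.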

Data set [6] relates to Brain. The experiment in a line: Neuroprotective effect against glutamate-induced injury in rat brain slices at 10 uM treated 1 hr prior to and during glutamate challenge by 2, 3, 5-triphenyl tetrazolium chloride staining method. In kind it is functional, tissue-based. The method in brief:
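Rat cortical slices were cultured with compound for 1 h before and during injury with 1 mM glutamate. Slice viability was assessed by TTC staining, n=6, mean ± SD.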

In data set [7] the test system is HT-22. The experiment in a line: Inhibition of JNK activation in mouse HT22 cells assessed as c-jun phosphorylation at 10 uM treated simultaneously with iodoacetic acid for 2 hrs followed by 2 hrs of recovery in presence of drug alone by immunoblot analysis. The data set is classed as cell-based. The method in brief:
as §2

The target of data set [8] is T1, MAP kinase p38 (Mus musculus) (UniProt P47811+O08911+Q9WUI1+Q9Z1B7). The experiment in a line: Inhibition of p38 MAPK activation in mouse HT22 cells at 10 uM treated simultaneously with iodoacetic acid for 2 hrs followed by 2 hrs of recovery in presence of drug alone by immunoblot analysis. The data set is classed as cell-based. To be noted: HT-22. The method, boiled down:
as §2

The test system of data set [9] is HT-22. Description: Inhibition of JNK activation in mouse HT22 cells at 10 uM treated simultaneously with iodoacetic acid for 2 hrs followed by 2 hrs of recovery in presence of drug alone by immunoblot analysis. The data set is classed as cell-based. The method, boiled down:
as §2

For data set [10], the target named is T1, MAP kinase p38 (Mus musculus). Description: Inhibition of p38 MAPK activation in mouse HT22 cells assessed as MAPKAPK2 phosphorylation at 10 uM treated simultaneously with iodoacetic acid for 2 hrs followed by 2 hrs of recovery in presence of drug alone by immunoblot analysis. The note with it: HT-22. In kind it is cell-based. The method, boiled down:
as §2

Each structure is given as a SMILES string. Calls of active or inactive are those of the source. The calls are words filed in the database; no cut-off is given here.

The EC50 is the concentration that produces a half-maximal response. For the compound `CCCCCCCCCCCCCCCCCC(=O)NC(CO)P(=O)(OC)OC` (stereo not drawn), the “%max” value is on record as 64% in data set [1] and 17% in data set [2]. The compound further registered an EC50 in [3] of 4.1 µM. Further, in data set [4], the outcome was inactive. In addition, the Activity in [5] was 11%.

On to `CCCCCCCCCCCCCCCCCC(=O)NC(CO)C(=O)O` (stereo not drawn), for which the “%max” value in data set [1] is on record as 65%; in [2], 16%. A half-maximal response in data set [3] (EC50) required 3.2 µM. Moreover, the result in data set [6] was Active. Besides, the outcome in [4] was inactive. For the same compound, the Activity in [5] worked out at 28%.

With `CCCCCCCCCCCCCCCCCC(=O)NC(CO)P(=O)(O)O` (stereo not drawn), the figures for the “%max” value in data set [1] and in data set [2] were 74% and 20%, respectively. Moreover, the EC50 in data set [3] worked out at 2.1 µM. In addition, the outcome in data set [4] was inactive. In [5], this compound returned an Activity of 50%.

In the case of `CCCCC/C=C\C/C=C\CCCCCCCC(=O)NCCCCCC(=O)OCC(O)C1OC(=O)C(O)=C1O` (stereo not drawn), the “%max” value was 55% in data set [1] and 32% in [2]. Moreover, the EC50 in [3] came out at 6.4 µM. The outcome in data set [4] was inactive. In data set [5], this compound showed an Activity of 19%.

On to `CCCCCCCCCCCCCCCCCC(=O)NCCCCCC(=O)OCC(O)C1OC(=O)C(O)=C1O` (stereo not drawn), for which the entries for the “%max” value in data set [1] and in [2] were 92% and 65%, respectively. The EC50 in data set [3] came to 1.8 µM. In [4], the result was inactive. The Activity in data set [5] came out at 40%.

`CCCCCCCCCCCCCCCCCC(=O)NC(CO)C(=O)OCC` (stereo not drawn): the “%max” value in data set [1] was 56%; in data set [2], 16%. The compound also came in with an EC50 in data set [3] of 9.8 µM. In addition, in data set [4], the outcome was inactive. This compound displayed an Activity in data set [5] of 53%.

For the compound `CCOC(=O)C(CO)NC(=O)/C=C(C)/C=C/C1(O)C(C)=CC(=O)CC1(C)C` (stereo not drawn), the “%max” value in [1] came out at 39%; in [2], 21%. This compound gave an EC50 in data set [3] of 13.6 µM. Further, the result in [4] was inactive. For the same compound, the Activity in [5] is listed as 1%.

Take `CC1=C(/C=C/C(C)=C/C=C/C(C)=C/C(=O)NC(CO)C(=O)O)C(C)(C)CCC1` (stereo not drawn): the results for the “%max” value in data set [1] and in data set [2] were 63% and 16%, respectively. The compound also gave a concentration for a half-maximal effect (EC50) in data set [3] of 4.1 µM. Moreover, the outcome in data set [4] was inactive. In [5], the Activity was 20%.

With `CCCCC/C=C/C/C=C/CCCCCCCC(=O)NCCCCCC(=O)OCC(O)C1OC(=O)C(OCc2ccccc2)=C1OCc1ccccc1` (stereo not drawn), the “%max” value in data set [1] came to 59%; in [2], 13%. Also, the EC50 in data set [3] worked out at 8.2 µM. Besides, in [4], the result was inactive. In data set [5], the Activity was 7%.

As to `CC(C)C1=CC2=CCC3[C@](C)(CCC[C@]3(C)C(=O)NC(CO)C(=O)O)[C@@H]2CC1` (stereo partly drawn), the “%max” value in data set [1] is on record as 27%; in [2], 10%. Further, in [4], the result was inactive. In [5], this compound displayed an Activity of 26%.

In the case of `CCCCC/C=C/C/C=C/CCCCCCCC(=O)NC(C(=O)OCC)c1nnn[nH]1` (stereo not drawn), the “%max” value in data set [1] is given as 41%; in [2], 8%. This compound also displayed an EC50 in data set [3] of 11.3 µM. Moreover, in data set [4], the outcome was inactive. In data set [5], this compound came in with an Activity of 4%.

As to `CCOC(=O)C(CO)NC(=O)[C@@]1(C)CCC[C@@]2(C)C1CC=C1C=C(C(C)C)CC[C@H]12` (stereo partly drawn), the result in data set [7], in [8], in [9] and in data set [10] was Active. The “%max” value was found to be 85% in [1] and 55% in [2]. This compound also registered an EC50 in data set [3] of 1.05 µM. For the same compound, the result in [4] was inactive. For the same compound, in [5], the Activity is given as 25%.

In the case of `CCCCCCCCCCCCCCCCCC(=O)NCCCCCC(=O)OCC(O)C1OC(=O)C(OCc2ccccc2)=C1OCc1ccccc1` (stereo not drawn), the “%max” value is reported as 68% in data set [1] and 19% in [2]. The compound further returned an EC50 in data set [3] of 2.5 µM. Moreover, in data set [4], the outcome was inactive. The same compound came in with an Activity in [5] of 48%.

Regarding `O=c1c(O)c(-c2ccc(O)c(O)c2)oc2cc(O)ccc12` [FISETIN], in data set [1], the “%max” value is listed as 95%. The same compound had an EC50 in data set [3] of 2.8 µM. Besides, the outcome in [4] was inactive. The compound also came in with an Activity in [5] of 15%.

For the compound `CCOC(=O)C(CO)NC(=O)C=C(C)/C=C/C=C(C)/C=C/C1=C(C)CCCC1(C)C` (stereo not drawn), the “%max” value in data set [1] amounted to 45%; in data set [2], 14%. In [3], this compound returned an EC50 of 11.6 µM. In data set [4], the result was inactive. The compound also returned an Activity in data set [5] of 15%.

With `CC1=CC(=O)CC(C)(C)C1(O)/C=C/C(C)=C/C(=O)NC(CO)C(=O)O` (stereo not drawn), the figures for the “%max” value in data set [1] and in [2] were 70% and 14%, respectively. Further, in [3], the EC50 came to 2.7 µM. Besides, the result in data set [4] was inactive. Further, in data set [5], the Activity amounted to 40%.
